Data as given in ChEMBL document CHEMBL5096187, “Efficient Synthesis and Bioevaluation of Novel Dual Tubulin/Histone Deacetylase 3 Inhibitors as Potential Anticancer Agents” (J Med Chem, 2021).
pIC50: −log10 of the molar value. Active and inactive are the calls of the source. The calls are words filed in the database; no cut-off is given here.

Experiments:
[1] = In vivo inhibition of HDAC in tumor of mouse B16-F10 cells xenografted in C57BL/6 mouse assessed as increase in acetylated histone-H3 expression by […] immunohistochemistry method; format: functional; parameters: scale not given: the % may be the effect or the level left
Method in brief: (§1)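 Tumors from the 14-day i.p. B16-F10 study were formalin-fixed and paraffin-embedded. Sections were deparaffinized, treated with 3% H2O2, and antigen-retrieved at pH 9 and 80 °C overnight. Blocked with milk, incubated with anti-Ac-H3 at 4 °C overnight, then IgG secondary and hematoxylin counterstain. Ac-H3-positive ratio quantified from images.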

HCT-116 = assay: Antiproliferative activity against human HCT-116 cells assessed as inhibition of cell viability measured for 48 hrs by microplate reader based MTT assay; format: functional; settings: HCT-116, 48 h
Method in brief: (§2)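 Cells grown in RPMI-1640 with 10% FBS and seeded at 5000 cells/well. After overnight attachment, compound was added in medium with 0.1% DMSO for 48 h at 37 °C. Read-out was MTT for HCT-116, B16-F10 and A549, and CCK-8 for Jurkat (0.5 mg/mL, 4 h), with absorbance at 570 nm. IC50 from nonlinear regression; at least three independent experiments.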

B16-F10 [2] = assay: Antitumor activity against mouse B16-F10 cells allografted in C57BL/6 mouse assessed as tumor growth inhibition at 10 mg/kg, ip administered for 14 days in presence of (2-phenylthiazol-4-yl)(3,4,5-trimethoxyphenyl)methanone; format: functional; settings: B16-F10, 336 h, time 14 day, read-out: TGI
Method in brief: (§3)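 C57BL/6 mice were inoculated subcutaneously with 3×10⁵ B16-F10 cells in PBS and randomized (n = 8). Drugs in ethanol/polyoxyethylene castor oil/saline (1.25:1.25:7.5) or vehicle alone were given i.p. once daily for 14 days. Mice were sacrificed at day 14 and tumors weighed; TGI(%) = [1 − Wt/Wv] × 100 using mean tumor weights.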

B16-F10 [3] = assay: Induction of apoptosis in mouse B16-F10 cells assessed as late apoptotic cells at 100 nM incubated for 48 hrs by Annexin V-FITC/PI analysis (reference value: 0.00 %); format: functional
[4] = Cardiotoxicity in C57BL/6 mouse ssessed as shortening of QTc level in presence of (2-phenylthiazol-4-yl)(3,4,5-trimethoxyphenyl)methanone by ECG analysis; format: toxicity
Method in brief: (§4)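 Mice aged 6–8 weeks dosed by intragastric gavage once daily for 14 days; ECG and heart rate recorded on a PowerLab system.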

[5] = Toxicity in C57BL/6 mouse allografted with mouse B16-F10 cells assessed as morphological abnormalities in kidney at 10 mg/kg, ip administered for 14 days by H and E staining based analysis; format: organism-based; settings: in vivo, 336 h, time 14 day
Method in brief: (§5)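 C57BL/6 mice with subcutaneous B16-F10 allografts, n = 8 per group, given i.p. injections once daily for 14 days. Single agents at 10 mg/kg; combination at 5 + 5 mg/kg. Vehicle: ethanol/polyoxyethylene castor oil/saline 1.25:1.25:7.5. Liver and kidney fixed in 4% paraformaldehyde, paraffin-embedded, H&E stained and examined by microscopy.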

[6] = Toxicity in C57BL/6 mouse allografted with mouse B16-F10 cells assessed as body weight loss at 10 mg/kg, ip administered for 14 days; settings: in vivo, 336 h
B16-F10 [7] = assay: Antiproliferative activity against mouse B16-F10 cells assessed as inhibition of cell viability measured for 48 hrs by microplate reader based MTT assay; format: functional; settings: B16-F10, 48 h; method in brief: as §2
B16-F10 [8] = assay: Antitumor activity against mouse B16-F10 cells allografted in C57BL/6 mouse assessed as reduction in tumor weight at 10 mg/kg, ip administered for 14 days in presence of (2-phenylthiazol-4-yl)(3,4,5-trimethoxyphenyl)methanone; format: functional, organism-based; settings: time 14.0 day; method in brief: as §3
B16-F10 [9] = assay: cells; settings: Mus musculus, B16-F10, 48 h
B16-F10 [10] = assay: Induction of apoptosis in mouse B16-F10 cells assessed as viable cells at 100 nM incubated for 48 hrs by Annexin V-FITC/PI analysis (reference value: 98.3 %); format: functional; settings: read-out: Activity
[11] = Antiproliferative activity against human YCC-11 cells assessed as inhibition of cell viability; format: functional, cell-based
B16-F10 [12] = assay: Upregulation of AC-H3 in mouse B16-F10 cells incubated for 12 hrs by Western blot analysis; format: functional, cell-based; settings: dose 20-200 nM, DDE = dose-dependent effect
Method in brief: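 B16-F10 cells (5 × 10⁵/well) treated 12 h with DMSO or compound, lysed in RIPA buffer. 30 μg protein separated by SDS-PAGE and blotted onto PVDF. Blocked 5% BSA 2 h, primary antibody overnight at 4 °C, secondary 1.5 h. Ac-H3 probed, with histone H3 and GAPDH as loading controls; band density quantified; three independent experiments.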

B16-F10 [13] = assay: Induction of cell cycle arrest in mouse B16-F10 cells assessed as accumulation of cells in G2/M phase at 100 nM measured after 48 hrs by PI/RNaseA staining based flow cytometry analysis (Rvb= 5.76%); format: functional
[14] = Cardiotoxicity in C57BL/6 mouse ssessed as shortening of QTc level by ECG analysis; format: toxicity; method in brief: as §4
Jurkat = assay: Antiproliferative activity against human Jurkat cells assessed as inhibition of cell viability measured for 48 hrs by microplate reader based CCK-8 assay; format: functional
B16-F10 [15] = assay: Induction of apoptosis in mouse B16-F10 cells assessed as necrotic cells at 100 nM incubated for 48 hrs by Annexin V-FITC/PI analysis (reference value: 0.012 %); format: functional
[16] = Toxicity in C57BL/6 mouse allografted with mouse B16-F10 cells assessed as morphological abnormalities in kidney at 5 mg/kg, ip administered for 14 days in presence of (2-phenylthiazol-4-yl)(3,4,5-trimethoxyphenyl)methanone by H and E staining based analysis; format: organism-based; settings: in vivo, 336 h, time 14 day; method in brief: as §5
[17] = In vivo inhibition of HDAC in tumor of mouse B16-F10 cells xenografted in C57BL/6 mouse assessed as increase in acetylated histone-H3 expression in presence of (2-phenylthiazol-4-yl)(3,4,5-trimethoxyphenyl)methanone by […] immunohistochemistry method; format: functional; parameters: scale not given: the % may be the effect or the level left; method in brief: as §1
[18] = Antiproliferative activity against human YCC3/7 cells assessed as inhibition of cell viability; format: functional, cell-based
A549 = assay: Antiproliferative activity against human A549 cells assessed as inhibition of cell viability measured for 48 hrs by microplate reader based CCK-8 assay; format: functional; settings: A549, 48 h
B16-F10 [19] = assay: Antitumor activity against mouse B16-F10 cells allografted in C57BL/6 mouse assessed as tumor growth inhibition at 10 mg/kg, ip administered for 14 days; format: functional; settings: B16-F10, 336 h, time 14 day, read-out: TGI; method in brief: as §3
B16-F10 [20] = assay: Induction of apoptosis in mouse B16-F10 cells assessed as early apoptotic cells at 100 nM incubated for 48 hrs by Annexin V-FITC/PI analysis (reference value: 1.68 %); format: functional
Tubulin (Sus scrofa) = Tubulin (Sus scrofa) (UniProt P02554+P02550); assay: Inhibition of pig brain tubulin polymerization at 10 uM measured after 20 mins by spectrometric method relative to control
Method in brief: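 Pig brain tubulin was purified by three assembly/disassembly cycles and then phosphocellulose chromatography. Compound at 10 μM in PEM buffer with 1 mM GTP and 5% glycerol at 37 °C. Polymerization followed at 340 nm; inhibition taken at 20 min versus vehicle control.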

B16-F10 [21] = assay: Inhibition of cell migration in mouse B16-F10 cells assessed as reduction in wound area ratio measured at 100 nM incubated for 24 hrs by wound healing assay; format: functional; parameters: scale not given: the % may be the effect or the level left
Method in brief: (§6)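 Confluent B16-F10 monolayers, seeded overnight, were scratched with a pipette tip and washed to remove debris. Cells were then treated, and phase-contrast images were taken at 0 and 24 h. Migration distance or wound area measured manually against DMSO control; n = 3.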

B16-F10 [22] = assay: Inhibition of cell migration in mouse B16-F10 cells assessed as reduction in wound area measured at 100 nM incubated for 24 hrs by wound healing assay; format: functional; parameters: scale not given: the % may be the effect or the level left; method in brief: as §6
[23] = In vivo inhibition of HDAC in tumor of mouse B16-F10 cells xenografted in C57BL/6 mouse assessed as increase in acetylated histone-H3 expression in presence of Entinostat by […] immunohistochemistry method; format: functional; parameters: scale not given: the % may be the effect or the level left; method in brief: as §1
Tubulin = Tubulin (Sus scrofa, UniProt P02554+P02550); assay: Inhibition of pig brain tubulin polymerization by spectrometric method
Method in brief: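 Phosphocellulose-purified pig brain tubulin mixed with graded compound concentrations in PEM buffer (100 mM PIPES, 1 mM MgCl2, 1 mM EGTA) plus 1 mM GTP and 5% glycerol. Absorbance at 340 nm and 37 °C; plateau absorbance used to calculate IC50.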

B16-F10 [24] = assay: Antitumor activity against mouse B16-F10 cells allografted in C57BL/6 mouse assessed as tumor growth inhibition at 10 mg/kg, ip administered for 14 days in presence of Entinostat; format: functional; settings: B16-F10, 336 h, time 14 day, read-out: TGI; method in brief: as §3
B16-F10 [25] = assay: Antiproliferative activity against mouse B16-F10 cells assessed as inhibition of cell viability measured for 48 hrs in presence of Entinostat by microplate reader based MTT assay; format: functional; settings: B16-F10, 48 h; method in brief: as §2
B16-F10 [26] = assay: Antitumor activity against mouse B16-F10 cells allografted in C57BL/6 mouse assessed as reduction in tumor weight at 10 mg/kg, ip administered for 14 days in presence of Entinostat; format: functional, organism-based; settings: time 14.0 day; method in brief: as §3
[27] = Toxicity in C57BL/6 mouse allografted with mouse B16-F10 cells assessed as morphological abnormalities in kidney at 5 mg/kg, ip administered for 14 days in presence of Entinostat by H and E staining based analysis; format: organism-based; settings: in vivo, 336 h, time 14 day; method in brief: as §5
[28] = Cardiotoxicity in C57BL/6 mouse ssessed as shortening of QTc level in presence of Entinostat by ECG analysis; format: toxicity; method in brief: as §4

Sequence of Tubulin (Sus scrofa) (P02550 whole entry, looked up): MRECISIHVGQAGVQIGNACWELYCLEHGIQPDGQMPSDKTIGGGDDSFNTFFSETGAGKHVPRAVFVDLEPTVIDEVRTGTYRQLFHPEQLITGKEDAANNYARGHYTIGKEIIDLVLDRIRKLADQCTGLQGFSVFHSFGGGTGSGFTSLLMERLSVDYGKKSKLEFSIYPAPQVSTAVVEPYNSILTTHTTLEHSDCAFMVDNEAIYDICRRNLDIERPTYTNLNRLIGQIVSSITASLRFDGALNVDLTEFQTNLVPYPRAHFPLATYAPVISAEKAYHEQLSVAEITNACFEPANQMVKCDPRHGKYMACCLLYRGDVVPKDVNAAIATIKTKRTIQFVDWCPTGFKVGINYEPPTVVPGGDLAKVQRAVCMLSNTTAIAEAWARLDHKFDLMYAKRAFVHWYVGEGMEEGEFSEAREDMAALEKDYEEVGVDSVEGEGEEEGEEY
Sequence of Tubulin (Sus scrofa) (P02554 whole entry, looked up): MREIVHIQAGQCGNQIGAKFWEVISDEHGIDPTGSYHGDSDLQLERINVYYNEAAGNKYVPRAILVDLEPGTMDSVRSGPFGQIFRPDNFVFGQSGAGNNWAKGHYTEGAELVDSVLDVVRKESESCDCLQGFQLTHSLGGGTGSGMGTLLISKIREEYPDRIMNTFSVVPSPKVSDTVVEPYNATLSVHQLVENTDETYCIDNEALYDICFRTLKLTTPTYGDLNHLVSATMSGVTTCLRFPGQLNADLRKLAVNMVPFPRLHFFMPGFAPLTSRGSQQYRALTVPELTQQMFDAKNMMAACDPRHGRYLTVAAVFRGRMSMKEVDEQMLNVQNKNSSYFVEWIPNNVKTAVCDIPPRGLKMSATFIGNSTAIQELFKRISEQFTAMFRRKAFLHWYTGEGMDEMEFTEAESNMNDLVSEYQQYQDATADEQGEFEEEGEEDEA

## Nc1ccccc1NC(=O)c1ccc(CNC(=O)OCc2cccnc2)cc1 [ENTINOSTAT]
[1]
  Activity: 27.9%
HCT-116
  pIC50: 5.76
B16-F10 [2]
  inhibition in vivo at 10 mg/kg: 53%
B16-F10 [3]
  Activity: 22.4%
[4]
  Activity: Non-Toxic
[5]
  Activity: Non-Toxic
[6]
  Activity: Non-Toxic
B16-F10 [7]
  pIC50: 5.65
B16-F10 [8]
  Activity: Active
B16-F10 [9]
  pIC50: 5.94
B16-F10 [10]
  viability at 0.1 µM: 59.9%
[11]
  pIC50: 5.25
B16-F10 [12]
  Activity: Dde
B16-F10 [13]
  Activity: 42.17%
[14]
  Activity: Toxic
Jurkat
  pIC50: 6.16
B16-F10 [15]
  Activity: 1.37%
[16]
  Activity: Non-Toxic
[17]
  Activity: 16.3%
[18]
  pIC50: 4.89
A549
  pIC50: 5.77
B16-F10 [19]
  inhibition in vivo at 10 mg/kg: 47%
B16-F10 [20]
  Activity: 16.3%

## COc1cc(C(=O)c2csc(-c3ccccc3)n2)cc(OC)c1OC
Tubulin (Sus scrofa)
  inhibition: 78%
HCT-116
  pIC50: 7.15
B16-F10 [21]
  Activity: 16.24%
B16-F10 [22]
  Activity: 16.2%
B16-F10 [3]
  Activity: 0.49%
[5]
  Activity: Non-Toxic
[23]
  Activity: 16.3%
[6]
  Activity: Non-Toxic
B16-F10 [7]
  pIC50: 6.01
Tubulin
  pIC50: 5.10
B16-F10 [10]
  viability at 0.1 µM: 60.7%
[11]
  pIC50: 5.77
B16-F10 [24]
  inhibition in vivo at 10 mg/kg: 53%
B16-F10 [25]
  pIC50: 5.94
B16-F10 [26]
  Activity: Active
[27]
  Activity: Non-Toxic
B16-F10 [13]
  Activity: 76.58%
[14]
  Activity: Toxic
Jurkat
  pIC50: 7.52
B16-F10 [15]
  Activity: 0.75%
[18]
  pIC50: 5.71
A549
  pIC50: 6.72
[28]
  Activity: Non-Toxic
B16-F10 [19]
  inhibition in vivo at 10 mg/kg: 25%
B16-F10 [20]
  Activity: 29.1%
